Assay results: ChEMBL document CHEMBL3272174, “Molecular structural effects involved in the interaction of quinolinemethanolamines with DNA. Implications for antimalarial action” (1977)
Activity calls are given as the source filed them.

Key:
Escherichia coli [1] = test: Inhibition of Escherichia coli RNA polymerase assessed as reduction in RNA transcription at compound/DNA molar ratio of 1
Escherichia coli [2] = test: Binding affinity to closed circular superhelical Escherichia coli ColE1 DNA by viscometric titrations
Calf thymus DNA [3] = test: Binding affinity to sonicated calf thymus DNA by viscometric titrations; type: nucleic-acid assay; details: Bos taurus
How it was run: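 Sonicated calf thymus DNA (1.0-3.0 mL) titrated with small aliquots of concentrated drug stock in a semimicro Ubbelohde dilution viscometer at 25 °C, in standard buffer. Volume change stayed at or below 3%, and DNA dilution was corrected. Reduced specific viscosity ratio plotted against drug/nucleotide molar ratio.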

Calf thymus DNA [4] = test: Binding affinity to sonicated calf thymus DNA at 10^-3 M by spectroscopy; type: nucleic-acid assay; details: Bos taurus
How it was run: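 Difference spectra: sonicated calf thymus DNA (2.3×10^-3 M) and drug (3.5×10^-4 M) in standard pH 7.0 phosphate/EDTA buffer were loaded in separate compartments of 10-mm tandem cells to set a baseline. Equal volumes were then mixed and read against the separated solutions.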

Calf thymus DNA [5] = test: Binding affinity to calf thymus DNA assessed as melting temperature at 10^-4 M by thermal denaturation assay; type: nucleic-acid assay; details: Bos taurus
How it was run: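 Calf thymus DNA dissolved in standard buffer (3.8×10^-3 M NaH2PO4, 5×10^-4 M EDTA, pH 7.0, ionic strength 0.0095) and dialyzed against it. Thermal denaturation: DNA at 10^-4 M (nucleotide equivalents), drug at 10^-4 M. Absorbance recorded as a function of temperature in stoppered 1.0-cm quartz cuvettes, with a thermistor in the cell block.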

Plasmodium berghei [6] = test: Antimalarial activity against Plasmodium berghei infected in mouse assessed as increase in mean survival time at 80 to 640 mg/kg measured after 60 days post infection relative to control; type: functional, organism-based
Plasmodium berghei [7] = test: Antimalarial activity against Plasmodium berghei infected in mouse assessed as increase in mean survival time at 640 mg/kg measured after 60 days post infection relative to control; type: functional
How it was run: (§1)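 Tested at Walter Reed Army Institute of Research (communicated data) in mice infected with P. berghei. Five mice per test. Read-out is the increase in mean survival time (ΔMST, days) over the control group. Activity is defined as ΔMST above 6.1 days. Cure (C) is scored when at least one of the five mice survives to 60 days postinfection.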

Plasmodium berghei [8] = test: Antimalarial activity against Plasmodium berghei infected in mouse assessed as increase in mean survival time at 160 mg/kg measured after 60 days post infection relative to control; type: functional; how it was run: as §1
Plasmodium berghei [9] = test: Antimalarial activity against Plasmodium berghei infected in mouse assessed as increase in mean survival time at 40 mg/kg measured after 60 days post infection relative to control; type: functional; how it was run: as §1
Plasmodium berghei [10] = test: Antimalarial activity against Plasmodium berghei infected in mouse assessed as increase in mean survival time at 320 mg/kg measured after 60 days post infection relative to control; type: functional; how it was run: as §1
Plasmodium berghei [11] = test: Antimalarial activity against Plasmodium berghei infected in mouse assessed as increase in mean survival time at 80 mg/kg measured after 60 days post infection relative to control; type: functional; how it was run: as §1
Calf thymus DNA [12] = test: Binding affinity to calf thymus DNA assessed as melting temperature at 10^-5 M by thermal denaturation assay; type: nucleic-acid assay; details: Bos taurus
How it was run: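 Thermal melting of dialyzed calf thymus DNA (10^-4 M nucleotide) with drug at 10^-5 M, in standard phosphate/EDTA buffer at pH 7.0. Absorbance followed against temperature in 1.0-cm stoppered quartz cuvettes, with temperature monitored by a cell-block thermistor.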

Row | Activity (Escherichia coli [2]) | Activity (Calf thymus DNA [3]) | SMILES | Activity (Calf thymus DNA [4]) | Tm (Calf thymus DNA [5]) [°C] | further results
1 | inactive | inactive | O[C@@H](c1cc(C(F)(F)F)nc2c(C(F)(F)F)cccc12)[C@H]1CCCCN1 (relative stereo) | Active | 63 | Activity (Escherichia coli [1]): inactive; Activity (Plasmodium berghei [6]): Active
2 |  |  | COc1cccc2c1C(=O)c1c(O)c3c(c(O)c1C2=O)C[C@@](O)(C(C)=O)C[C@@H]3O[C@H]1C[C@H](N)[C@H](O)[C@H](C)O1 |  |  | Activity (Escherichia coli [1]): Active
3 |  | Active | C=C[C@H]1CN2CC[C@H]1C[C@H]2[C@H](O)c1ccnc2ccc(OC)cc12 | Active | 66.3 | 
4 | inactive |  | NCCCCN |  |  | 
5 | inactive | Active | CCN(CC)CCCC(C)Nc1ccnc2cc(Cl)ccc12 (configuration not stated) |  |  | Tm (Calf thymus DNA [12]): 75 °C
6 | Active | Active | CCN(CC)CCCC(C)Nc1c2ccc(Cl)cc2nc2ccc(OC)cc12 (configuration not stated) |  |  | Tm (Calf thymus DNA [12]): 88 °C

Row | SMILES | Activity (Escherichia coli [2]) | Activity (Calf thymus DNA [3]) | Activity (Calf thymus DNA [4]) | Tm (Calf thymus DNA [5]) [°C] | further results
7 | NC(=O)c1cc(C(O)C2CCCCN2)c2cccc(C(F)(F)F)c2n1 (configuration not stated) | inactive | Active | Active | 64.9 | fold change (FC) (Plasmodium berghei [7]): 7.9; fold change (FC) (Plasmodium berghei [8]): 0.5; fold change (FC) (Plasmodium berghei [9]): 0.3; fold change (FC) (Plasmodium berghei [10]): 0.7; fold change (FC) (Plasmodium berghei [11]): 0.3
8 | OC(c1cc(C(F)(F)F)nc2c(F)cccc12)C1CCCCN1 (configuration not stated) | inactive | inactive | Active | 61.5 | fold change (FC) (Plasmodium berghei [10]): 7.1; fold change (FC) (Plasmodium berghei [11]): 4.1
